Results of several laboratories.
MDM2: E3 ubiquitin-protein ligase Mdm2 (MDM2, Homo sapiens, UniProt Q00987)
CYP3A4: Cytochrome P450 3A4 (CYP3A4, Homo sapiens, UniProt P08684)
CHRM1: Muscarinic acetylcholine receptor M1 (CHRM1, Homo sapiens, UniProt P11229)

SMILES | target | test | system | setting | endpoint | value
COC(=O)C1=CCCN(C)C1 | Acetyl-CoA acetyltransferase, mitochondrial (Homo sapiens, UniProt P24752) | enzyme activity, inhibitor | – | – | IC50 | ~11.1 µM
CCc1nnc(NS(=O)(=O)c2ccc(NC(=S)NC(=O)/C=C/c3ccc(F)cc3)cc2)s1 | Prostaglandin E2 receptor EP2 subtype (PTGER2, Homo sapiens, UniProt P43116) | cAMP, antagonist, TR-FRET | – | – | Kb | 0.0088 µM
CC(C)C[C@H](NC(=O)[C@H](Cc1ccccc1)NC(=O)c1cnccn1)B(O)O | Lysosomal Pro-X carboxypeptidase (PRCP, Homo sapiens, UniProt P42785) | enzyme activity, inhibitor | – | – | IC50 | 12.4 µM
CC(=O)N[C@H](C(=O)N[C@@H](CC(=O)O)C(=O)N[C@@H](CC(=O)O)C(=O)N[C@@H](Cc1ccccc1)C(=O)N[C@@H](CC(=O)O)C(=O)N[C@@H](CCCNC(=N)N)C(=O)N[C@H](C(=O)N[C@@H](Cc1c[nH]c2ccccc12)C(=O)N[C@@H](CCC(N)=O)C(=O)NCC(=O)N[C@@H](CC(C)C)C(=O)N[C@H](C(=O)NCC(=O)N[C@@H](CC(C)C)C(N)=O)C(C)C)C(C)C)C(C)C | MDM2 | ligand displacement, FP | – | – | Kd | 41 µM
N#CC(CCN1CCC(N)CC1)(c1ccccc1)c1ccccc1 | Potassium voltage-gated channel subfamily A member 3 (Kcna3, Mus musculus, UniProt P16390) | ion current, inhibitor, patch clamp | – | – | IC50 | > 100 µM
N#C[C@H](C[C@@H]1CCCNC1=O)NC(=O)[C@H](CC1CC1)NC(=O)c1cc2cccc(Cl)c2[nH]1 | CYP3A4 | enzyme activity, inhibitor | human, liver microsomes | midazolam probe | IC50 | 69.4 µM
CCc1cc(/C(C)=N/OCc2ccc(C3CCCCC3)c(C(F)(F)F)c2)ccc1CN1CC(C(=O)O)C1 | CYP3A4 | enzyme activity, inhibitor | human, liver microsomes | 20 min, midazolam probe | IC50 | > 1.1 µM
N[C@@H](C[C@]1(C(=O)O)C[C@H]2OC[C@@H](O)[C@@H](O)[C@H]2O1)C(=O)O | Glutamate receptor ionotropic, kainate 3 (Rattus norvegicus, UniProt P42264, T520A) | ligand displacement, radioligand | – | – | Ki | 1.4 µM
CC(=O)N[C@@H](CC(C)C)C(=O)N[C@H](C(=O)N[C@@H](Cc1ccccc1)C(=O)N[C@@]1(C)CCCC=CCCC[C@@](C)(C(=O)N[C@@H](CCC(N)=O)C(=O)N[C@@H](CC(C)C)C(=O)N[C@H](C(=O)N[C@@H](CO)C(N)=O)[C@@H](C)O)NC(=O)[C@H](Cc2c[nH]c3ccccc23)NC(=O)[C@H](Cc2ccc(O)cc2)NC(=O)[C@H](CCC(=O)O)NC1=O)[C@@H](C)O | MDM2 | ligand displacement, FP | – | – | IC50 | 0.049 µM
Cc1cc(C)nc(Nc2ncc(C(=O)NCCc3c(C)[nH]c4ccccc34)cn2)c1 | Cytochrome P450 1A2 (CYP1A2, Homo sapiens, UniProt P05177) | enzyme activity, inhibitor | human, liver microsomes | – | IC50 | 16 µM
c1cc(N2CCNCC2)c2cc[nH]c2c1 | CHRM1 | ligand displacement, radioligand | – | cell membranes | Ki | > 31.6 µM
COc1ccc(CCNC[C@H](O)c2ccc(O)cc2)cc1OC | Beta-3 adrenergic receptor (ADRB3, Homo sapiens, UniProt P13945) | cell-free assay | – | – | Ki | 2.1 µM
COc1cc(C(=O)N2CC[C@@H](O)[C@@H](N)C2)cc2nc(-c3cc4ccccc4n3CC3CC3)n(C)c12 | CHRM1 | calcium signal, agonist | – | – | EC50 | 5.01 µM
O=C(O)c1ccccc1-c1c2cc(Br)c(=O)cc-2oc2[c]([Hg+])c(O)c(Br)cc12 | Papain (Carica papaya, UniProt P00784) | binding, ITC | – | – | Kd | ~39000 µM
CC(C)=CCC/C(C)=C/CC/C(C)=C/CSc1ccccc1C(=O)O | 4,4'-diapophytoene synthase (Staphylococcus aureus, UniProt A9JQL9) | enzyme activity, inhibitor | – | – | Ki | 0.11 µM
NCCCCCCNC(=O)c1ccc(NC(=O)c2ccc(CN(C(=O)c3ccc4c(c3)OCC(=O)N4)C3CC3)cc2)cc1 | Histone-lysine N-methyltransferase NSD2 (NSD2, Homo sapiens, UniProt O96028) | protein level, degrader | – | – | DC50 | 0.35 µM
CC[C@H](C)[C@H](NC(=O)[C@H](CCCNC(=N)N)NC(=O)[C@H](CCCCN)NC(=O)[C@@H]1CCCN1C(=O)[C@@H](N)Cc1c[nH]c2ccccc12)C(=O)N[C@@H](C)C(=O)O | N-terminal Xaa-Pro-Lys N-methyltransferase 1 (Homo sapiens, UniProt Q9BV86) | binding, ITC | – | pH 7.5 | Kd | 47 µM
